Measured values published in ChEMBL document CHEMBL3351263, “Synthesis and biological evaluation of novel marine-derived indole-based 1,2,4-oxadiazoles derivatives as multifunctional neuroprotective agents” (2015).
Active and inactive are the calls of the source. The rule behind the calls is not given here.

Assays:
A549 = assay: Cytotoxicity against human A549 cells by MTT assay; format: functional
How it was run: (§1)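 Cells were exposed to compound at 10 μM, and cytotoxicity was expressed as percent inhibition of growth.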

SH-SY5Y [1] = assay: Neuroprotective activity in human SH-SY5Y cells assessed as inhibition Abeta25-35-induced reduction of cell viability at 10 uM compound pretreated for 2 hrs before induction cell viability measured after 24 hrs (reference value: 69.77%); format: functional
SH-SY5Y [2] = assay: Neuroprotective activity in human SH-SY5Y cells assessed as inhibition Abeta25-35-induced reduction of cell viability at 1 uM compound pretreated for 2 hrs before induction cell viability measured after 24 hrs (reference value: 69.77%); format: functional
[3] = Cytotoxicity against human HL60 cells by MTT assay; format: functional, HL-60; how it was run: as §1
SH-SY5Y [4] = assay: Neuroprotective activity in human SH-SY5Y cells assessed as inhibition H2O2-induced damage measured as cell viability at 100 uM measured after 24 hrs; format: functional
How it was run: (§2)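 Human SH-SY5Y cells were subjected to H2O2-induced damage, with compounds at 1 or 10 μM and L-NAC at 100 μM as the positive control. Cell viability was compared with control and with H2O2-only wells. Data are mean ± SD, n = 3-6.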

SH-SY5Y [5] = assay: Neuroprotective activity in human SH-SY5Y cells assessed as inhibition OGD-induced injuries measured as cell viability at 10 uM measured after 24 hrs; format: functional
How it was run: (§3)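 Oxygen-glucose deprivation (OGD) injury was applied to human SH-SY5Y cells, with compounds at 1 μM or higher. Cell viability, or its increase, was compared with control and with OGD-only wells. Data are mean ± SD, n = 3-6.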

SH-SY5Y [6] = assay: Neuroprotective activity in human SH-SY5Y cells assessed as inhibition OGD-induced injuries measured as cell viability at 1 uM measured after 24 hrs; format: functional; how it was run: as §3
SH-SY5Y [7] = assay: Neuroprotective activity in human SH-SY5Y cells assessed as inhibition H2O2-induced damage measured as cell viability at 10 uM measured after 24 hrs; format: functional; how it was run: as §2
SH-SY5Y [8] = assay: Neuroprotective activity in human SH-SY5Y cells assessed as inhibition H2O2-induced damage measured as cell viability at 1 uM measured after 24 hrs; format: functional, cell-based; how it was run: as §2
SH-SY5Y [9] = assay: Neuroprotective activity in human SH-SY5Y cells assessed as inhibition Abeta25-35-induced reduction of cell viability at 10 uM after 24 hrs by SRB assay; format: functional
SH-SY5Y [10] = assay: Neuroprotective activity in human SH-SY5Y cells assessed as inhibition OGD-induced injuries measured as increase in cell viability at 1 uM measured after 24 hrs; format: functional; how it was run: as §3

In the case of `Nc1ncc(-c2ccc(-c3noc(Cc4c[nH]c5ccccc45)n3)o2)cn1`, the “inhibition (INH)” value (A549) was 2%, the Activity (SH-SY5Y [1]) was “inactive” and the Activity (SH-SY5Y [2]) was “inactive”. For the same molecule, the “inhibition (INH)” value [3] was 26%.
For `CC(C)c1ccc(-c2ccc(-c3noc(Cc4c[nH]c5ccccc45)n3)o2)cc1`, the Activity (SH-SY5Y [1]) was 93.3% and the Activity (SH-SY5Y [2]) was “inactive”.
For `CC(=O)N[C@@H](CS)C(=O)O` [ACETYLCYSTEINE], the Activity (SH-SY5Y [4]) was 89.2%.
`CCOc1ccc(-c2ccc(-c3noc(Cc4c[nH]c5ccccc45)n3)o2)cc1` showed an Activity (SH-SY5Y [5]) of 76.2%, an Activity (SH-SY5Y [6]) of 80.6% and an Activity (SH-SY5Y [1]) of 89.1%. The Activity (SH-SY5Y [7]) was 98%, the Activity (SH-SY5Y [2]) was “inactive” and the Activity (SH-SY5Y [8]) was “inactive”.
In the case of `c1ccc2c(Cc3nc(-c4ccc(-c5ccc(N6CCOCC6)cc5)o4)no3)c[nH]c2c1`, the Activity (SH-SY5Y [1]) was “inactive” and the Activity (SH-SY5Y [2]) was “inactive”.
For `OCc1ccc(-c2ccc(-c3noc(Cc4c[nH]c5ccccc45)n3)o2)cc1`, the Activity (SH-SY5Y [1]) was 92.1% and the Activity (SH-SY5Y [2]) was “inactive”.
With `Cc1ccc(-c2ccc(-c3noc(Cc4c[nH]c5ccccc45)n3)o2)cc1` the Activity (SH-SY5Y [1]) was 80.3% and the Activity (SH-SY5Y [2]) was “inactive”.
In the case of `CN1CCN(c2ccc(-c3ccc(-c4noc(Cc5c[nH]c6ccccc56)n4)o3)cc2)CC1`, the Activity (SH-SY5Y [1]) was “inactive” and the Activity (SH-SY5Y [2]) was “inactive”.
For `COc1ccc(-c2ccc(-c3noc(Cc4c[nH]c5ccccc45)n3)o2)cc1`, the Activity (SH-SY5Y [1]) was 91.5%, the Activity (SH-SY5Y [7]) was 98% and the Activity (SH-SY5Y [2]) was “inactive”. For the same molecule, the Activity (SH-SY5Y [8]) was “inactive”.
For `Cc1ccccc1-c1ccc(-c2noc(Cc3c[nH]c4ccccc34)n2)o1`, the Activity (SH-SY5Y [1]) was “inactive” and the Activity (SH-SY5Y [2]) was “inactive”.
For `Oc1ccc(-c2ccc(-c3noc(Cc4c[nH]c5ccccc45)n3)o2)cc1`, the Activity (SH-SY5Y [1]) was “inactive” and the Activity (SH-SY5Y [2]) was “inactive”.
In the case of `c1ccc(-c2ccc(-c3noc(Cc4c[nH]c5ccccc45)n3)o2)cc1`, the Activity (SH-SY5Y [1]) was “inactive” and the Activity (SH-SY5Y [2]) was “inactive”.
In the case of `N#Cc1ccc(-c2ccc(-c3noc(Cc4c[nH]c5ccccc45)n3)o2)cc1`, the Activity (SH-SY5Y [1]) was 93.3% and the Activity (SH-SY5Y [2]) was “inactive”.
With `CN(C)c1ccc(-c2ccc(-c3noc(Cc4c[nH]c5ccccc45)n3)o2)cc1` the Activity (SH-SY5Y [1]) was “inactive”, the Activity (SH-SY5Y [7]) was 98% and the Activity (SH-SY5Y [2]) was “inactive”. The Activity (SH-SY5Y [8]) was “inactive”.
In the case of `O=C(O[C@@H]1Cc2c(O)cc(O)cc2O[C@@H]1c1cc(O)c(O)c(O)c1)c1cc(O)c(O)c(O)c1` [EPIGALOCATECHIN GALLATE], the Activity (SH-SY5Y [1]) was 96.2%.
`CCCc1ccc(-c2ccc(-c3noc(Cc4c[nH]c5ccccc45)n3)o2)cc1` gave an Activity (SH-SY5Y [1]) of 114.2%, an Activity (SH-SY5Y [9]) of 96% and an Activity (SH-SY5Y [2]) of 89.7%.
For `Clc1ccc(-c2ccc(-c3noc(Cc4c[nH]c5ccccc45)n3)o2)cc1`, the Activity (SH-SY5Y [1]) was 83.9% and the Activity (SH-SY5Y [2]) was “inactive”.
For `Nc1ccc(-c2cccc(-c3noc(Cc4c[nH]c5ccccc45)n3)c2)cc1`, the Activity (SH-SY5Y [5]) was “inactive”, the Activity (SH-SY5Y [1]) was 106% and the Activity (SH-SY5Y [2]) was “inactive”.
With `Cc1cccc(-c2ccc(-c3noc(Cc4c[nH]c5ccccc45)n3)o2)c1` the Activity (SH-SY5Y [1]) was “inactive” and the Activity (SH-SY5Y [2]) was “inactive”.
With `Nc1ccc(-c2ccc(-c3noc(Cc4c[nH]c5ccccc45)n3)s2)cc1` the Activity (SH-SY5Y [1]) was “inactive” and the Activity (SH-SY5Y [2]) was “inactive”.
With `CC(C)(C)c1ccc(-c2ccc(-c3noc(Cc4c[nH]c5ccccc45)n3)o2)cc1` the Activity (SH-SY5Y [1]) was 92.1% and the Activity (SH-SY5Y [2]) was “inactive”.
For `Nc1ccc(-c2ccc(-c3noc(Cc4c[nH]c5ccccc45)n3)o2)cc1`, the “inhibition (INH)” value (A549) was 2%, the Activity (SH-SY5Y [1]) was 92.4% and the Activity (SH-SY5Y [10]) was 18.96%. The Activity (SH-SY5Y [2]) was “inactive” and the “inhibition (INH)” value [3] was 26%.
In the case of `CCc1ccc(-c2ccc(-c3noc(Cc4c[nH]c5ccccc45)n3)o2)cc1`, the Activity (SH-SY5Y [1]) was 100% and the Activity (SH-SY5Y [2]) was “inactive”.
With `Fc1ccc(-c2ccc(-c3noc(Cc4c[nH]c5ccccc45)n3)o2)cc1` the Activity (SH-SY5Y [1]) was 84.8% and the Activity (SH-SY5Y [2]) was “inactive”.
With `Brc1ccc(-c2ccc(-c3noc(Cc4c[nH]c5ccccc45)n3)o2)cc1` the Activity (SH-SY5Y [1]) was 83.5% and the Activity (SH-SY5Y [2]) was “inactive”.
Molecule `CCCOc1ccc(-c2ccc(-c3noc(Cc4c[nH]c5ccccc45)n3)o2)cc1` has an Activity (SH-SY5Y [5]) of 84.1%, an Activity (SH-SY5Y [6]) of 80.4% and an Activity (SH-SY5Y [1]) of 115.5%. It also gave an Activity (SH-SY5Y [7]) of 98%, an Activity (SH-SY5Y [9]) of 94% and an Activity (SH-SY5Y [2]) of 90%. The Activity (SH-SY5Y [8]) was “inactive”.
